From ChEMBL document CHEMBL1143979, “1-, 3- and 8-substituted-9-deazaxanthines as potent and selective antagonists at the human A2B adenosine receptor” (Bioorg Med Chem, 2008)
Values joined by “and” are separate entries in the source; they are usually repeats but may differ in a detail not shown here. Identical values can stand only once.

Legend:
[1] = molecular target: Adenosine receptor A2a (Homo sapiens, UniProt P29274); test: Displacement of [3H]ZM-241385 from human adenosine A2A receptor expressed in CHO cells; format: cell-based
Summary of the method: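 Competition binding at cloned human receptors: [3H]DPCPX for A1 and A2B, [3H]ZM241385 for A2A, [3H]NECA for A3. Screening compounds are reported as % radioligand displacement at one concentration. SEM below 10%.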

[2] = molecular target: T1, Adenosine receptor A2b (Homo sapiens, UniProt P29275); test: Displacement of [3H]DPCPX from human adenosine A2B receptor expressed in HEK293 cells; format: cell-based
T1 sequence (P29275 whole entry): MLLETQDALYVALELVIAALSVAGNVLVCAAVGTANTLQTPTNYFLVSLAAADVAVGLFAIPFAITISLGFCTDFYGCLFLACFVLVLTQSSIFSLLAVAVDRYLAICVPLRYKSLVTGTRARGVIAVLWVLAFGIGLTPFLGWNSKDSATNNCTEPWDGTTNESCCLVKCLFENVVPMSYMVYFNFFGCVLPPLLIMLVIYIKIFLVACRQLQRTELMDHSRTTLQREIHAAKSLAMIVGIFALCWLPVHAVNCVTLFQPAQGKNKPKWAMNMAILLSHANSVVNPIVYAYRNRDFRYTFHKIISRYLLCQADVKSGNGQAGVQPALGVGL

[3] = species on record: Homo sapiens; test: Selectivity index, ratio for human adenosine A2A receptor to human adenosine A2B receptor

Chain of Adenosine receptor A2a (P29274 whole entry): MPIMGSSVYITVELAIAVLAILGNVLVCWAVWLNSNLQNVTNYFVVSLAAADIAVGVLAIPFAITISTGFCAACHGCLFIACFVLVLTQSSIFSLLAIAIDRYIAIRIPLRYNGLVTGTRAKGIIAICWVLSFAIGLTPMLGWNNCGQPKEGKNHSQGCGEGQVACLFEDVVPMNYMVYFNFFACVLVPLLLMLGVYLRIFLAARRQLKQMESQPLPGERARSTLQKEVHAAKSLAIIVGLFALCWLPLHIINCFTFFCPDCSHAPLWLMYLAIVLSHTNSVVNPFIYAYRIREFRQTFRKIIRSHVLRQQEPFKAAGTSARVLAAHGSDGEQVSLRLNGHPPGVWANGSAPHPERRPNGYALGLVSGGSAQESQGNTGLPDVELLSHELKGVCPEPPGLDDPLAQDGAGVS

Compound	Ki [1]	Ki ([2]; read-out: Log Ki (converted))	Ratio [3]	Ki ([2]; read-out: Ki) [nM]
CCCn1c(=O)c2[nH]c(-c3ccc(OCC(=O)N4CCN(C(c5ccccc5)c5ccccc5)CC4)cc3)cc2n(CCC)c1=O	1580 nM	51.3 nM	30.9	–
CN1CCN(C(=O)COc2ccc(-c3cc4c([nH]3)c(=O)n(C)c(=O)n4C)cc2)CC1	794 nM	174 nM	4.05	–
CCCn1c(=O)n(C)c(=O)c2[nH]c(-c3ccc(OCC(=O)N4CCC(c5ccccc5)CC4)cc3)cc21	1020 nM	–	398	2.5
CCCn1c(=O)c2[nH]c(-c3ccc(OCC(=O)N4CCN(C(=O)Oc5ccccc5)CC4)cc3)cc2n(CCC)c1=O	155 nM	20.4 nM	7.6	–
COc1ccc(C2CCN(C(=O)COc3ccc(-c4cc5c([nH]4)c(=O)n(C)c(=O)n5C)cc3OC)CC2)cc1	871 nM	30.9 nM	28.2	–
O=C(COc1ccc(-c2cc3c([nH]2)c(=O)n(CC2CC2)c(=O)n3CC2CC2)cc1)N1CCN(c2ccccc2)CC1	49 nM	11.7 nM	4.2	–
CCCn1c(=O)c2[nH]c(-c3ccc(OCC(=O)N4CCc5ccccc5C4)cc3)cc2n(CCC)c1=O	93.3 nM	2.29 nM	40.7	–
CCCn1c(=O)n(C)c(=O)c2[nH]c(-c3ccc(OCC(=O)N4CCN(c5c(Cl)cncc5Cl)CC4)cc3)cc21	646 nM	4.27 nM	151	–
CCCn1c(=O)c2[nH]c(-c3ccc(OC(C)C(=O)N4CCc5ccccc5C4)cc3)cc2n(CCC)c1=O (stereo not drawn)	158 nM	4.68 nM	33.9	–
CCCn1c(=O)c2[nH]c(-c3ccc(OCC(=O)N4CCC(c5ccccc5)(c5ccccc5)CC4)cc3)cc2n(CCC)c1=O	1050 nM	21.4 nM	40.7	–
Cn1c(=O)c2[nH]c(-c3ccc(OCC(=O)N4CCN(Cc5ccccc5)CC4)cc3)cc2n(C)c1=O	1550 nM	53.7 nM	28.8	–
CCCn1c(=O)c2[nH]c(-c3ccc(OCC(=O)N4CCN(c5ccccc5)CC4)cc3)cc2n(CCC)c1=O	162 nM	4.79 nM	33.8	–
CCCn1c(=O)n(C)c(=O)c2[nH]c(-c3ccc(OCC(=O)N4CCN(c5nc6ccc(Cl)cc6s5)CC4)cc3)cc21	631 nM	5.75 nM	106	–
CCCn1c(=O)n(C)c(=O)c2[nH]c(-c3ccc(OCC(=O)N4CCN(c5ccccc5Cl)CC4)cc3)cc21	1100 nM	14.8 nM	74.1	–
CCCn1c(=O)c2[nH]c(-c3ccc(OCC(=O)N4CCN(c5c(Cl)cncc5Cl)CC4)cc3)cc2n(CCC)c1=O	74.1 nM	7.59 nM	9.8	–
Cn1c(=O)c2[nH]c(-c3ccc(OCC(=O)N4CCC(C(=O)c5ccc(F)cc5)CC4)cc3)cc2n(C)c1=O	302 nM	11.2 nM	26.9	–

Compound	Ki [1]	Ki ([2]; read-out: Log Ki (converted))	Ratio [3]	Ki ([2]; read-out: Ki) [nM]
Cn1c(=O)c2[nH]c(-c3ccc(OCC(=O)N4CCC(O)(c5ccc(Cl)cc5)CC4)cc3)cc2n(C)c1=O	324 nM	2.88 nM	112	–
CCCn1c(=O)c2[nH]c(-c3ccc(OCC(=O)N4CCN(c5ccccc5Cl)CC4)cc3)cc2n(CCC)c1=O	38 nM	6.92 nM	5.5	–
CCCn1c(=O)c2[nH]c(-c3ccc(OCC(=O)N4CCN(Cc5ccccc5)CC4)cc3)cc2n(CCC)c1=O	257 nM	6.17 nM	41.7	–
COCCn1c(=O)c2[nH]c(-c3ccc(OCC(=O)N4CCN(c5ccccc5)CC4)cc3)cc2n(CCOC)c1=O	398 nM	4.9 nM	81	–
Cn1c(=O)c2[nH]c(-c3ccc(OCC(=O)N4CCC(c5ccccc5)CC4)cc3)cc2n(C)c1=O	794 nM	12.3 nM	64.6	–
O=C(COc1ccc(-c2cc3c([nH]2)c(=O)n(CC2CC2)c(=O)n3CC2CC2)cc1)N1CCc2ccccc2C1	240 nM	9.55 nM	25	–
CCCn1c(=O)c2[nH]c(-c3ccc(OCC(=O)N4CCC(c5ccccc5)CC4)cc3)cc2n(CCC)c1=O	589 nM	20.9 nM	28.2	–
COc1cc(-c2cc3c([nH]2)c(=O)n(C)c(=O)n3C)ccc1OCC(=O)N1CCc2ccccc2C1	6760 nM	170 nM	39	–
CCCn1c(=O)c2[nH]c(-c3ccc(OCC(=O)N4CCN(c5nc6ccc(Cl)cc6s5)CC4)cc3)cc2n(CCC)c1=O	813 nM	10.5 nM	77.6	–
CCCn1c(=O)c2[nH]c(-c3ccc(OCC(=O)N4CCN(c5cccc(Cl)c5)CC4)cc3)cc2n(CCC)c1=O	115 nM	–	75.9	1.5
CCCn1c(=O)n(C)c(=O)c2[nH]c(-c3ccc(OCC(=O)N4CCc5ccccc5C4)cc3)cc21	209 nM and 1000 nM	14.5 nM and 7.24 nM	–	–
CCCn1c(=O)c2[nH]c(-c3ccc(OCC(=O)N4CCC(O)(c5ccccc5)CC4)cc3)cc2n(CCC)c1=O	1150 nM	13.5 nM	85.1	–
CCCn1c(=O)n(C)c(=O)c2[nH]c(-c3ccc(OCC(=O)N4CCC(c5ccccc5OC)CC4)cc3)cc21	407 nM	6.17 nM	66.1	–
CCCn1c(=O)c2[nH]c(-c3ccc(OCC(=O)N4CCN(C(=O)OCc5ccccc5)CC4)cc3)cc2n(CCC)c1=O	151 nM	38.9 nM	3.9	–
CCCn1c(=O)n(C)c(=O)c2[nH]c(-c3ccc(OCC(=O)N4CCC(c5ccc(OC)cc5)CC4)cc3)cc21	398 nM	9.12 nM	43.7	–
CCCn1c(=O)c2[nH]c(-c3ccc(OCC(=O)N4CCN(c5ccc(C(F)(F)F)cc5)CC4)cc3)cc2n(CCC)c1=O	174 nM	4.17 nM	41.7	–

Second part, the compound after the results:

Ki [1]	Ki ([2]; read-out: Log Ki (converted))	Ratio [3]	Ki ([2]; read-out: Ki) [nM]	Compound
316 nM	13.2 nM	24	–	CCCn1c(=O)c2[nH]c(-c3ccc(OCC(=O)N4CCN(c5ccccc5)CC4)cc3)cc2n(C)c1=O
708 nM	25.7 nM	27.5	–	CCCn1c(=O)n(C)c(=O)c2[nH]c(-c3ccc(OCC(=O)N4CCN(c5ccccc5)CC4)cc3)cc21
1450 nM	57.5 nM	25.1	–	COc1cc(-c2cc3c([nH]2)c(=O)n(C)c(=O)n3C)ccc1OCC(=O)N1CCN(c2ccccc2)CC1
115 nM	3.47 nM	33.1	–	Cn1c(=O)c2[nH]c(-c3ccc(OCC(=O)N4CCN(c5ccc(Br)cc5)CC4)cc3)cc2n(C)c1=O
324 nM	9.55 nM	33.8	–	Cn1c(=O)c2[nH]c(-c3ccc(OCC(=O)N4CCN(c5ccc(F)cc5)CC4)cc3)cc2n(C)c1=O
398 nM	3.39 nM	117	–	Cn1c(=O)c2[nH]c(-c3ccc(OCC(=O)N4CCN(c5ccc(Cl)cc5)CC4)cc3)cc2n(C)c1=O
708 nM	58.9 nM	12	–	Cn1c(=O)c2[nH]c(-c3ccc(OCC(=O)N4CCN(c5ccccn5)CC4)cc3)cc2n(C)c1=O
240 nM	6.61 nM	36.3	–	CCCn1c(=O)c2[nH]c(-c3ccc(OC(C)C(=O)N4CCN(c5ccccc5)CC4)cc3)cc2n(CCC)c1=O (stereo not drawn)
170 nM	13.2 nM	12.9	–	COc1ccc(N2CCN(C(=O)COc3ccc(-c4cc5c([nH]4)c(=O)n(C)c(=O)n5C)cc3)CC2)cc1
355 nM	20.4 nM	17.4	–	CC(Oc1ccc(-c2cc3c([nH]2)c(=O)n(C)c(=O)n3C)cc1)C(=O)N1CCN(c2ccccc2)CC1 (stereo not drawn)
389 nM	–	213	2	Cc1ccc(N2CCN(C(=O)C(C)Oc3ccc(-c4cc5c([nH]4)c(=O)n(C)c(=O)n5C)cc3)CC2)cc1 (stereo not drawn)
617 nM	27.5 nM	22	–	Cn1c(=O)c2[nH]c(-c3ccc(OCC(=O)N4CCN(c5ccc(O)cc5)CC4)cc3)cc2n(C)c1=O
479 nM	6.03 nM	79	–	CCCn1c(=O)n(C)c(=O)c2[nH]c(-c3ccc(OCC(=O)N4CCN(c5cccc(Cl)c5)CC4)cc3)cc21
355 nM	6.31 nM	56	–	Cn1c(=O)c2[nH]c(-c3ccc(OCC(=O)N4CCN(c5ccc(C#N)cc5)CC4)cc3)cc2n(C)c1=O
417 nM	13.5 nM	30.9	–	Cn1c(=O)c2[nH]c(-c3ccc(OCC(=O)N4CCN(c5ncccn5)CC4)cc3)cc2n(C)c1=O
269 nM	8.13 nM	26	–	CC(Oc1ccc(-c2cc3c([nH]2)c(=O)n(C)c(=O)n3C)cc1)C(=O)N1CCN(c2ccc(Br)cc2)CC1 (stereo not drawn)
182 nM	3.63 nM	50.1	–	Cn1c(=O)c2[nH]c(-c3ccc(OCC(=O)N4CCN(c5nc6cc(Cl)ccc6s5)CC4)cc3)cc2n(C)c1=O
132 nM	4.17 nM	31.6	–	Cn1c(=O)c2[nH]c(-c3ccc(OCC(=O)N4CCN(c5ccc(C(F)(F)F)cc5)CC4)cc3)cc2n(C)c1=O
155 nM	–	55	3	Cn1c(=O)c2[nH]c(-c3ccc(OCC(=O)N4CCN(c5cccc(Cl)c5)CC4)cc3)cc2n(C)c1=O
2340 nM	51.3 nM	45.7	–	COc1ccccc1N1CCN(C(=O)COc2ccc(-c3cc4c([nH]3)c(=O)n(C)c(=O)n4C)cc2)CC1
174 nM	31.6 nM	5.49	–	Cn1c(=O)c2[nH]c(-c3ccc(OC(C)(C)C(=O)N4CCN(c5ccccc5)CC4)cc3)cc2n(C)c1=O
